NR2E3 ag-1: NR2E3 (human) agonism. GST-NR2E3/biotin-RetCOR TR-FRET, 1536-well. inhibition of corepressor binding, % at 4.78 µM. 320,000 compounds, 0.12% hits. AID 2300;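 active = percent inhibition above the cutoff of mean plus 3 SD of all tested compounds, set per screening campaign, cut at about 20% in these data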;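 also: 0% = DMSO wells and 100% = biotin wells as full block of FRET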
Target sequence (Q9Y5X4 whole entry, looked up): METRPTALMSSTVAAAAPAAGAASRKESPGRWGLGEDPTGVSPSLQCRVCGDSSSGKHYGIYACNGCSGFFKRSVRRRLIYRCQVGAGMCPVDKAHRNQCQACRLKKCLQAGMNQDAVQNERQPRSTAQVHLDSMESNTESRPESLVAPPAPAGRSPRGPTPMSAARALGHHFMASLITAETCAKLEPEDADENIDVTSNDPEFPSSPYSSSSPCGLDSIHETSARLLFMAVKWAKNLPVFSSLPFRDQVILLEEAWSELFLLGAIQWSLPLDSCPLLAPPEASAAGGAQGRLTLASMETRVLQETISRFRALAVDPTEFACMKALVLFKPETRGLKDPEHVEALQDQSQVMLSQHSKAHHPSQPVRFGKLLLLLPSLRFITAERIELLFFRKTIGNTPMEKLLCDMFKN
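Material: NR2E3–RetCOR corepressor complex / Amount: 1.35 nM GST-NR2E3 / Medium: Tris pH 7.5 / Compound: single nominal compound dose of 4.8 µM / Incubation: 5 h at 4 °C / Technique: TR-FRET, Eu(K)-anti-GST donor, streptavidin-D2 acceptor, ex 340, em 617/671 nm / Read-out basis: percent loss of FRET ratio relative to control wells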
PG9 binder: small molecules binding HIV-1 gp120 antibody PG9. TR-FRET gp120-PG9 antibody binding. inhibition, % at 6.7 µM. 360,000 compounds, 0.43% hits; in the data active = inhibition above about 8.5%
NR1D1 modulator: Rev-erb alpha (human) modulation | P20393 | Rev-erbα–FITC-DNA binding, fluorescence polarization, 90 min | activity, % at 10 µM | 370,000 compounds, 0.79% hits | AID 1259318;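 active = activity above about 14%, limit read from the data; passing the limit was not always enough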;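 also: 0% = DMSO wells with 35 nM protein and 100% = DMSO wells with 750 nM protein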
NR2E3 ag-2: activates human NR2E3 receptor | Q9Y5X4 | CHO-S Gal4-NCOR/VP16-NR2E3 two-hybrid, luciferase | inhibition of corepressor binding, % at 3.98 µM | 360,000 compounds, 0.35% hits;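 active = inhibition above the mean of all tested compounds plus 3 SD, cut at about 70% in these data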;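 also: 0% = DMSO with NR2E3 transfected cells and 100% = cells lacking NR2E3 construct; higher means lower luciferase signal from less NR2E3 corepressor binding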
NR2E3 ag conf: confirmation of human NR2E3 agonists | shares compounds with NR2E3 ag-2 | CHO-S mammalian two-hybrid NR2E3-NCOR, luciferase luminescence | inhibition, % at 3.98 µM | 2,300 compounds, 51% hits;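 active = average inhibition above a cutoff equal to the mean inhibition of all tested compounds plus one SD, cut at about 70% in these data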;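 also: 0% = DMSO in NR2E3 cells and 100% = DMSO in cells lacking NR2E3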
VP16 counter: reduces GAL4-VP16 reporter signal in NR2E3 counterscreen; shares compounds with NR2E3 ag-2; CHO-S GAL4-VP16 luciferase reporter, luminescence; inhibition, % at 3.98 µM; 2,300 compounds, 29% hits; AID 624379;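 active = mean inhibition above a cutoff equal to the average over all tested compounds plus one standard deviation, cut at about 70% in these data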;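 also: luciferase from a UAS reporter driven by GAL4-VP16 transactivation; 0% = DMSO with VP16-transfected cells and 100% = DMSO with cells lacking VP16; higher means less reporter light so more repression of VP16 activity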
* marks the source's active call; other numbers are inactive results. Hits are enriched below; roughly 1.5% of the tested compounds scored in any of these assays.

CCCCCCCCSC1=CC(=O)C(OC)=C(OC)C1=O was read as PG9 binder 3, NR1D1 modulator 8, NR2E3 ag-2 59, NR2E3 ag conf 93* and VP16 counter 68.
Screening CCN1Cc2nnn(Cc3ccc(C)cc3)c2-c2ccccc2S1(=O)=O returned NR1D1 modulator 6.
Screening CCOC(=O)C1=C[C@@H](C(C)(C)C)N(S(=O)(=O)c2ccc([N+](=O)[O-])cc2)[C@H]1c1ccccc1 returned PG9 binder -2, NR1D1 modulator 0, NR2E3 ag-2 70*, NR2E3 ag conf 45 and VP16 counter 32.
For COC(=O)NNC(=O)COc1ccc2ccccc2c1Br the results were NR2E3 ag-1 -1, PG9 binder 1, NR1D1 modulator -2 and NR2E3 ag-2 -29.
Screening Cc1ccnc(NC(=O)CNC(=O)C23CC4CC(CC(C4)C2)C3)c1 returned NR2E3 ag-1 -1, PG9 binder 2, NR1D1 modulator -1 and NR2E3 ag-2 -1.
Screening CCNC(=O)c1cc2c(=O)n3cccc(C)c3nc2n(Cc2ccc(C)cc2)c1=N returned NR2E3 ag-1 2, PG9 binder 0, NR1D1 modulator 0 and NR2E3 ag-2 -8.
Screening Cc1onc(-c2c(F)cccc2Cl)c1C(=O)Nc1nnc(C2CC2)s1 returned NR2E3 ag-1 1, PG9 binder 0, NR1D1 modulator -3 and NR2E3 ag-2 -3.
`CNc1nnc(SCC(=O)N2c3ccccc3NC(=O)CC2C)s1` (stereo not given) gave NR2E3 ag-1 -3, PG9 binder -1, NR1D1 modulator -4 and NR2E3 ag-2 -16.
`COC(=O)[C@]12C[C@H](CC(=O)NCc3cccc4ccccc34)C(=O)N(Cc3ccco3)C1=C[C@H](C(C)C)O[C@@H]2C1CC1` gave NR1D1 modulator 3.
`COC(=O)c1nn(-c2ccc(-c3ccccc3)cc2)cc1O` gave NR2E3 ag-1 1, PG9 binder 2, NR1D1 modulator -5 and NR2E3 ag-2 78*.
Screening O=C(CSc1nnc(CNc2ccc(F)cc2)n1CC1CCCO1)Nc1ccccc1 (stereo not given) returned NR2E3 ag-1 3, PG9 binder 0, NR1D1 modulator -2 and NR2E3 ag-2 4.
COc1ccc(C2CC(C)(c3ccc(OC)cc3OC)Nc3ccccc3N2)c(OC)c1 (stereo not given) was read as NR2E3 ag-1 6, PG9 binder -2, NR1D1 modulator 2 and NR2E3 ag-2 20.
O=C(O)CSCC(=O)Nc1ccc(C2CCCCC2)cc1 was read as NR2E3 ag-1 1, PG9 binder 0, NR1D1 modulator 3, NR2E3 ag-2 72*, NR2E3 ag conf 61 and VP16 counter 70.
`Cc1ccc(S(=O)(=O)/N=C2\C=C(Nc3ccc(O)cc3)C(=O)c3ccccc32)cc1` gave NR2E3 ag-2 102*, NR2E3 ag conf 100* and VP16 counter 99*.
Cc1cccc(/C=N/Nc2cc(N3CCOCC3)nc(N3CCOCC3)n2)c1 was read as NR2E3 ag-1 2, PG9 binder -1, NR1D1 modulator 3, NR2E3 ag-2 61, NR2E3 ag conf 75* and VP16 counter 36.
O=C(Nc1cccnc1Cl)c1cc2c(s1)-c1ccccc1OC2 was read as NR2E3 ag-1 1, PG9 binder 2, NR1D1 modulator 13 and NR2E3 ag-2 -33.
For CCCC[C@@H](CC)COC(=O)/C=C/c1ccc(OC)cc1 the results were NR1D1 modulator 4.
`O=C(NCCc1ccccc1)c1ccc2c(c1)OCCCO2` gave NR2E3 ag-1 1, PG9 binder -2, NR1D1 modulator -1, NR2E3 ag-2 87*, NR2E3 ag conf 66 and VP16 counter 57.
For O=c1c(/C=N/OCc2ccc(Cl)cc2Cl)c[nH]n1-c1cccc(Cl)n1 the results were NR2E3 ag-1 4, PG9 binder 1, NR1D1 modulator -6, NR2E3 ag-2 62, NR2E3 ag conf 98* and VP16 counter 64.
Screening CC(Cl)=CCn1c(NCCc2ccccc2)nc2c1c(=O)n(C)c(=O)n2C returned PG9 binder 3, NR1D1 modulator -6, NR2E3 ag-2 48, NR2E3 ag conf 91* and VP16 counter 71*.
For Cc1ccccc1-n1c(SCC(=O)Nc2ccccc2Cl)nc2n[nH]c(C)c2c1=N the results were NR2E3 ag-1 -2, PG9 binder -1, NR1D1 modulator 0 and NR2E3 ag-2 4.
COc1ccc(CNS(=O)(=O)c2ccc3c(c2)CCN3C(=O)C2CCC2)cc1 was read as NR2E3 ag-1 -2, PG9 binder 0, NR1D1 modulator -8, NR2E3 ag-2 51, NR2E3 ag conf 27 and VP16 counter 43.
COc1ccc(-c2cc(NC(=O)Cc3c[nH]c4ccccc34)ccc2Nc2cccnc2)c(OC)c1 was read as PG9 binder -2 and NR1D1 modulator 9.
For COc1cc2c(cc1OC)-c1cc(Nc3ccc4c(c3)OCCO4)nc(=O)n1CC2 the results were NR2E3 ag-1 3, PG9 binder -3, NR1D1 modulator -1, NR2E3 ag-2 55, NR2E3 ag conf 28 and VP16 counter -12.
Screening N#C/C(=N\Nc1cccc([N+](=O)[O-])c1)C(=O)c1ccc(Br)cc1 returned NR2E3 ag-1 -1, PG9 binder 0, NR1D1 modulator 3, NR2E3 ag-2 95*, NR2E3 ag conf 99* and VP16 counter 86*.
For CCC(C(=O)NCCC(C)C)n1ccc2cc(S(=O)(=O)N3CCCCC3)ccc21 (stereo not given) the results were NR2E3 ag-1 -1, NR2E3 ag-2 60, NR2E3 ag conf 49 and VP16 counter 47.
Cc1cc(N2CCN(c3nc4ccccc4s3)CC2)n2ncnc2n1 was read as NR2E3 ag-1 1, PG9 binder 0, NR1D1 modulator 4, NR2E3 ag-2 73*, NR2E3 ag conf 94* and VP16 counter 76*.
O=S(c1cc(Cl)cc(Cl)c1O)c1cc(Cl)cc(Cl)c1O was read as PG9 binder 0, NR1D1 modulator -1, NR2E3 ag-2 84*, NR2E3 ag conf 99* and VP16 counter 78*.
For COc1ccc(/C=C2/CN(Cc3ccc(OC)cc3OC)C3=N[C@H](c4ccccc4)CC(=O)N32)cc1 the results were NR1D1 modulator 4.
For Oc1ccccc1C=NNC(=S)NC1CC2C=CC1C2 (stereo not given) the results were PG9 binder -1, NR1D1 modulator 3, NR2E3 ag-2 57, NR2E3 ag conf -90 and VP16 counter -98.
`C=CC[n+]1c(-c2ccc(Cl)cc2Cl)csc1Nc1ccc(NC(C)=O)cc1` gave NR2E3 ag-1 -3, PG9 binder -1, NR1D1 modulator 4, NR2E3 ag-2 68, NR2E3 ag conf 73* and VP16 counter 56.
Screening Nc1ccc(S(=O)(=O)O)cc1 returned NR1D1 modulator -8.

High-throughput results as filed in PubChem.
